ChEMBL document CHEMBL2146441, “2,6-Disubstituted imidazo[2,1-b][1,3,4]thiadiazoles: search for anticancer agents” (2012)

Key:
Assay type in all cases: functional
HCT-15 [1] = test: Cytotoxicity against human HCT15 cells assessed as cell growth at 10^-5 M after 48 hrs by SRB assay; conditions: HCT-15, 48 h, read-out: Activity
Summary of the method: (§1)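 NCI-60 five-dose screen. Cells were grown in RPMI 1640 with 5% FBS and seeded at 5000–40,000 cells/well according to doubling time. They were pre-incubated 24 h at 37 °C in 5% CO₂, and time-zero (Tz) plates were TCA-fixed at drug addition. Five 10-fold dilutions of DMSO stock were applied for 48 h. Read-out was SRB staining, 515 nm absorbance, with percent growth calculated versus Tz and untreated control.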

KM12 = test: Cytotoxicity against human KM12 cells assessed as cell growth at 10^-5 M after 48 hrs by SRB assay; conditions: KM12, 48 h, read-out: Activity
UACC-257 = test: Cytotoxicity against human UACC257 cells assessed as cell growth at 10^-5 M after 48 hrs by SRB assay; conditions: UACC-257, 48 h, read-out: Activity
OVCAR-3 = test: Cytotoxicity against human OVCAR3 cells assessed as cell growth at 10^-5 M after 48 hrs by SRB assay; conditions: OVCAR-3, 48 h, read-out: Activity
OVCAR-4 = test: Growth inhibition of human OVCAR4 cells after 48 hrs by SRB assay; conditions: OVCAR-4, 48 h
Summary of the method: (§2)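 Adherent NCI-60 lines grown in RPMI 1640 with 5% FBS, seeded at 5000–40,000 cells/well, and preincubated 24 h at 37 °C, 5% CO2. Compound, stocked in DMSO, given either once at 10^-5 M or at five 10-fold dilutions for 48 h. Cells fixed with cold TCA (final 10%), stained with 0.4% SRB, and read at 515 nm. GI50 taken as 50% reduction in net protein increase versus time-zero and control plates.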

OVCAR-5 [2] = test: Growth inhibition of human OVCAR5 cells after 48 hrs by SRB assay; conditions: OVCAR-5, 48 h; summary of the method: as §2
T47D [3] = test: Growth inhibition of human T47D cells after 48 hrs by SRB assay; conditions: for CC50: read-out: LC50 (the source's name); summary of the method: as §2
HL-60 [4] = test: Cytotoxicity against human HL60 cells assessed as cell growth at 10^-7 M after 48 hrs by SRB assay; conditions: HL-60, 48 h, read-out: Activity; summary of the method: as §1
[5] = Cytotoxicity against human […] cells assessed as cell growth at 10^-7 M after 48 hrs by SRB assay; conditions: 48 h, read-out: Activity
HT-29 [6] = test: Cytotoxicity against human HT-29 cells assessed as cell growth at 10^-7 M after 48 hrs by SRB assay; conditions: HT-29, 48 h, read-out: Activity; summary of the method: as §1
SNB-19 = test: Cytotoxicity against human SNB19 cells assessed as cell growth at 10^-7 M after 48 hrs by SRB assay; conditions: SNB-19, 48 h, read-out: Activity
HL-60 [7] = test: Cytotoxicity against human HL60 cells assessed as cell growth at 10^-4 M after 48 hrs by SRB assay; conditions: HL-60, 48 h, read-out: Activity; summary of the method: as §1
HCT-15 [8] = test: Cytotoxicity against human HCT15 cells assessed as cell growth at 10^-4 M after 48 hrs by SRB assay; conditions: HCT-15, 48 h, read-out: Activity; summary of the method: as §1
SNB-75 = test: Cytotoxicity against human SNB75 cells assessed as cell growth at 10^-4 M after 48 hrs by SRB assay; conditions: SNB-75, 48 h, read-out: Activity
A498 = test: Cytotoxicity against human A498 cells assessed as cell growth at 10^-4 M after 48 hrs by SRB assay; conditions: A498, 48 h, read-out: Activity
Summary of the method: (§3)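 NCI-60 screen: lines kept in RPMI 1640 with 5% FBS, seeded at 5000–40,000 cells/well by doubling time, preincubated 24 h at 37 °C in 5% CO2. Time-zero plates TCA-fixed at drug addition. DMSO stocks diluted in medium, 48 h exposure. Fixation in cold TCA (final 10% adherent, 16% suspension), 0.4% SRB stain, solubilised in 10 mM Tris base, A515. Percent growth computed against control and time-zero.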

MDA-MB-231 = test: Growth inhibition of human MDA-MB-231 cells after 48 hrs by SRB assay; conditions: MDA-MB-231, 48 h; summary of the method: as §2
HL-60 [9] = test: Cytotoxicity against human HL60 cells assessed as cell growth at 10^-8 M after 48 hrs by SRB assay; conditions: HL-60, 48 h, read-out: Activity; summary of the method: as §1
SR [10] = test: Cytotoxicity against human SR cells assessed as cell growth at 10^-8 M after 48 hrs by SRB assay; conditions: read-out: Activity
IGROV-1 = test: Cytotoxicity against human IGROV1 cells assessed as cell growth at 10^-8 M after 48 hrs by SRB assay; conditions: IGROV-1, 48 h, read-out: Activity
OVCAR-5 [11] = test: Cytotoxicity against human OVCAR5 cells assessed as cell growth at 10^-8 M after 48 hrs by SRB assay; conditions: OVCAR-5, 48 h, read-out: Activity
T47D [12] = test: Cytotoxicity against human T47D cells assessed as cell growth at 10^-8 M after 48 hrs by SRB assay; conditions: read-out: Activity
A549 = test: Cytotoxicity against human A549 cells assessed as cell growth at 10^-6 M after 48 hrs by SRB assay; conditions: A549, 48 h, read-out: Activity; summary of the method: as §3
HT-29 [13] = test: Cytotoxicity against human HT-29 cells assessed as cell growth at 10^-6 M after 48 hrs by SRB assay; conditions: HT-29, 48 h, read-out: Activity; summary of the method: as §1
RXF 393 = test: Cytotoxicity against human RXF393 cells assessed as cell growth at 10^-6 M after 48 hrs by SRB assay; conditions: RXF 393, 48 h, read-out: Activity
[14] = Growth inhibition of human […] cells after 48 hrs by SRB assay
Summary of the method: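 Leukemia suspension lines grown in RPMI 1640 with 5% FBS, seeded at 5000–40,000 cells/well, and preincubated 24 h at 37 °C, 5% CO2. Compound, stocked in DMSO, given either once at 10^-5 M or at five 10-fold dilutions for 48 h. Settled cells fixed with 80% TCA (final 16%), stained with SRB, and read at 515 nm. GI50 calculated against time-zero and control growth.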

NCI-H522 = test: Growth inhibition of human NCI-H522 cells after 48 hrs by SRB assay; conditions: NCI-H522, 48 h; for CC50: read-out: LC50 (the source's name); summary of the method: as §2
SR [15] = test: Cytotoxicity against human SR cells assessed as cell growth at 10^-5 M after 48 hrs by SRB assay; conditions: read-out: Activity

Row | Structure (SMILES) | growth at 10 µM (HCT-15 [1]) [%] | growth at 10 µM (KM12) [%] | growth at 10 µM (UACC-257) [%] | growth at 10 µM (OVCAR-3) [%] | GI50 (OVCAR-4) [nM] | TGI (OVCAR-4) [µM] | GI50 (OVCAR-5 [2]) [µM] | LC50 (OVCAR-5 [2]) [µM] | TGI (OVCAR-5 [2]) [µM] | GI50 (T47D [3]) [nM] | TGI (T47D [3]) [µM] | CC50 (T47D [3]) [µM] | growth at 0.1 µM (HL-60 [4]) [%] | growth at 0.1 µM [5] [%] | growth at 0.1 µM (HT-29 [6]) [%] | growth at 0.1 µM (SNB-19) [%] | growth at 100 µM (HL-60 [7]) [%] | growth at 100 µM (HCT-15 [8]) [%] | growth at 100 µM (SNB-75) [%] | growth at 100 µM (A498) [%] | other results
1 | COc1ccc(-c2nn3cc(-c4ccc(O)cc4O)nc3s2)cc1 | 32 | 21 | 36 | -7 | 1380 | 3.39 | 3.43 | > 100 | > 100 | 1630 | 5.15 | > 100 | 92 | 95 | 94 | 92 | -25 | 4 | -37 | -37 | GI50 (MDA-MB-231): 1370 nM; TGI (MDA-MB-231): 3.57 µM; growth at 0.01 µM (HL-60 [9]): 96%; growth at 0.01 µM (SR [10]): 89%; growth at 0.01 µM (IGROV-1): 96%; growth at 0.01 µM (OVCAR-5 [11]): 92%; growth at 0.01 µM (T47D [12]): 104%; growth at 1 µM (A549): 86%; growth at 1 µM (HT-29 [13]): 86%; growth at 1 µM (RXF 393): 55%; GI50 [14]: 2080 nM; LC50 [14]: > 100 µM; TGI [14]: > 100 µM; GI50 (NCI-H522): 1880 nM; TGI (NCI-H522): 11.2 µM; CC50 (NCI-H522): > 100 µM; growth at 10 µM (SR [15]): 6%
2 | COc1ccc(-c2nn3cc(-c4cccc(N)c4)nc3s2)cc1 | 36 | 37 | 63 | 19 | 1540 | 15.1 | 8.54 | > 100 | 47.1 | 1370 | 21.2 | > 100 | 95 | 83 | 100 | 90 | -14 | 1 | -49 | -67 | CC50 (OVCAR-4; read-out: LC50 (the source's name)): > 100 µM; GI50 (MDA-MB-231): 1580 nM; LC50 (concentration killing 50% of cells present at time zero) (MDA-MB-231): > 100 µM; TGI (MDA-MB-231): 13.2 µM; growth at 0.01 µM (HL-60 [9]): 103%; growth at 0.01 µM (SR [10]): 103%; growth at 0.01 µM (IGROV-1): 102%; growth at 0.01 µM (OVCAR-5 [11]): 103%; growth at 0.01 µM (T47D [12]): 97%; growth at 1 µM (A549): 95%; growth at 1 µM (HT-29 [13]): 88%; growth at 1 µM (RXF 393): 63%; GI50 [14]: 1280 nM; LC50 [14]: > 100 µM; TGI [14]: 26.7 µM; GI50 (NCI-H522): 1630 nM; TGI (NCI-H522): 14 µM; CC50 (NCI-H522): 51.1 µM; growth at 10 µM (SR [15]): 26%
